From PubChem BioAssay
NRP1-CendR mod – modulators of CendR peptide binding to NRP-1, primary screen, biochemical, fluorescence polarization, uHTS; FAM-RPARPAR peptide binding to NRP-1; inhibition, % at 25 µM; 360,000 compounds, 0.85% hits;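 active = inhibition or corrected inhibition above about 18%, plus a signal ratio from 0.5 to 1.5, limit read from the data, passing the limit was not always enough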
FAS-TE inh – FAS thioesterase domain inhibitors, primary screen, biochemical, fluorescence intensity, uHTS; Fatty acid synthase (Homo sapiens), P49327; recombinant FAS-TE, OMFH fluorogenic substrate, fluorescence endpoint; inhibition, % at 15 µM; 360,000 compounds, 0.67% hits; AID 602261, 2012;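 active = compounds whose normalised, plate-corrected inhibition of enzyme fluorescence in the single-dose primary screen is 50% or more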;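 note: 0% = DMSO with enzyme and 100% = substrate without enzyme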
CaV13 FRET inh – Disruptors of the CACNA1D IQ motif to Ca2+-dependent inactivation inhibitor domain association, primary screening, Förster resonance energy transfer in intact living … | HEK cells, CFP/YFP FRET ICDI-IQ, plate reader, 10 min; percent FRET-ratio fall versus neutral wells | inhibition, % at 12.3 µM | 340,000 compounds, 0.098% hits;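 active = mean replicate inhibition of at least 30% and at least 1% of replicates passing that level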;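 note: 0% = median of the neutral control wells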
ADAM17 inh – ADAM17 inhibitors, primary screen, biochemical, QFRET | inhibition, % at 6.95 µM | Disintegrin and metalloproteinase domain-containing protein 17 (Homo sapiens), P78536 | 370,000 compounds, 0.83% hits | recombinant ADAM17, EDANS/DABCYL FRET peptide cleavage;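 active = inhibition above the mean of compounds lying between control limits plus 3 SD, set per campaign, cut at about 8.5% in these data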;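 note: 0% = DMSO-only wells as the low control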
Arrestin-AP2 inh – inhibitors of beta-arrestin/AP2 binding, primary screen, biochemical, GPCR trafficking, flow cytometry; beta-arrestin 1 C-terminal peptide binding to AP2 beta2-adaptin appendage (human); FITC-arrestin peptide / GST-AP2 beads; AP2 beta2 appendage carries R879A mutation; inhibition, % at 10 µM; 340,000 compounds, 0.31% hits; AID 504490, 2011;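 active = inhibition above a set limit, near 3 SD of compounds lacking own fluorescence, cut at about 54% in these data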;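 note: plate controls were DMSO wells for no effect and 5 µM unlabelled arrestin peptide for full effect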
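Assay system: GST-AP2 R879A bound to glutathione beads, E. coli-expressed; Medium: PBS with 0.05% Tween 20 and 0.1% BSA; Also added: fluorescein-tagged arrestin peptide at 50 nM final; Timing: 12 min plus 1 h, RT; Measured by: flow cytometry, FL1 (488/535 nm); Evaluation: percent drop in bead-associated FITC signal.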
ADAM10 inh – human ADAM10 inhibitors, primary screen, biochemical, QFRET, HTS; AID 720582, 2013; inhibition, % at 7 µM; 370,000 compounds, 0.62% hits; Disintegrin and metalloproteinase domain-containing protein 10 (Homo sapiens), O14672; recombinant ADAM10, EDANS/DABCYL FRET peptide cleavage, 3 h;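 active = inhibition above a per-campaign cutoff equal to the mean of compounds falling between control-based bounds plus 3 SD, cut at about 20% in these data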;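 note: 0% = DMSO wells while the 100% control is not disclosed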
Target sequence (O14672 214-748 limits assumed): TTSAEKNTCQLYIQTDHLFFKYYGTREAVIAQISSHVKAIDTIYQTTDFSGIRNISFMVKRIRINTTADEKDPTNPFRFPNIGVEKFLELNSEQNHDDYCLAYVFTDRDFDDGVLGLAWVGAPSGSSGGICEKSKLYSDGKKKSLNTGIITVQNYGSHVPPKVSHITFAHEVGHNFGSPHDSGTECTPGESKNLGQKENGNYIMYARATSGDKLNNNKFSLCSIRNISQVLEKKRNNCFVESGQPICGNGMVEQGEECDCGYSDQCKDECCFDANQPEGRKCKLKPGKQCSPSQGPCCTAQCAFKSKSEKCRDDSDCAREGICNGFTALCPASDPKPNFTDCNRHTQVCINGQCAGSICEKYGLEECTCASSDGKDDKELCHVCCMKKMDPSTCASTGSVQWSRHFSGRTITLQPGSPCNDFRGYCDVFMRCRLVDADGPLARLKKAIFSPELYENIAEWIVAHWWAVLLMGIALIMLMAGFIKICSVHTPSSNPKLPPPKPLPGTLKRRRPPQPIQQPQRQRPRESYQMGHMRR
ADAM10 counter – ADAM10 inhibitors, counter-screen for ADAM17 exosite inhibitor project, biochemical, FRET, human ADAM10. shares compounds with ADAM17 inh. 2,900 compounds, 47% hits. recombinant ADAM10, EDANS/DABCYL FRET peptide cleavage, 3 h. inhibition, % at 6.95 µM;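 active = mean inhibition over the triplicate runs exceeds the activity threshold set in the earlier primary screen, cut at about 20% in these data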;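 note: 0% = DMSO wells and 100% = marimastat wells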
ADAM17 confirm – ADAM17 inhibitors, hit retest, confirmation, biochemical, QFRET peptide cleavage; 2,900 compounds, 65% hits; recombinant ADAM17, EDANS/DABCYL QFRET peptide cleavage; shares compounds with ADAM17 inh; inhibition, % at 6.95 µM;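 active = mean inhibition across replicates above the hit cutoff set in the primary screen, cut at about 8.5% in these data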;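 note: 0% = DMSO wells and 100% = marimastat wells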
Active calls of the source: *; i = inactive; . = no result given. Rows were chosen to be rich in hits. Some 2.9% of all compounds tested hit in one or more screens of this group.

SMILES | NRP1-CendR mod | FAS-TE inh | CaV13 FRET inh | ADAM17 inh | Arrestin-AP2 inh | ADAM10 inh | ADAM10 counter | ADAM17 confirm
O=C(Nc1ccc(Nc2ccccc2)cc1)c1ccc(Cl)cc1Cl | 5.9 | 25.4 | -1.6 | 11.7* | 11.3 | 19.0 | 36.0* | 25.1*
CC1Cc2nc(SCC(=O)NCc3ccccc3)n(Cc3ccccc3)c(=O)c2S1 (centres undefined) | -0.8 | 11.7 | -3.3 | 1.8 | -5.3 | 0.9 | . | .
COC(=O)C1=C(C)N(Cc2cccc(C(F)(F)F)c2)C(=NCc2cc(OC)c(OC)c(OC)c2)NC1CCc1ccccc1 (centres undefined) | . | . | -2.0 | -0.5 | . | -0.1 | . | .
COC(=O)[C@]1(CNC(=O)Nc2ccc(C)c(Cl)c2)CC(=O)N(C)[C@@H]1c1ccccc1 | . | . | . | 1.1 | . | 3.8 | . | .
Cc1ccc(OCC(O)CNC2CCCC2)c(C)c1 (centres undefined) | 0.3 | -4.9 | -1.7 | -2.3 | -3.2 | -0.9 | . | .
CC1=CC(C)(C)N2C(=O)C3(SCC(=O)N3c3ccc(F)cc3)c3cc(C)cc1c32 (centres undefined) | 17.2 | -104.3 | -4.3 | 9.5* | -0.4 | 7.1 | 21.3* | 12.5*
CCOC(=O)C1=C(c2ccccc2)NC(=O)NC1c1cc(Br)c(O)c(OC)c1 (centres undefined) | 7.6 | -3.2 | -9.0 | 10.3* | -4.0 | -0.7 | 12.8 | 3.0
COc1ccc(NC(=S)N(CCc2c(C)[nH]c3ccc(C)cc23)Cc2cccs2)cc1 | -4.8 | 27.9 | -6.0 | 2.8 | -3.6 | 2.6 | . | .
Cc1onc(-c2c(F)cccc2Cl)c1C(=O)Nc1cccc(S(=O)(=O)NC2=NCCC2)c1 | 6.6 | -4.0 | -5.5 | -0.3 | -7.5 | -9.0 | . | .
COC(=O)[C@]12C[C@H](CC(=O)NCCc3ccccc3OC)C(=O)N(Cc3ccco3)C1=C[C@H](COCc1ccccc1)O[C@@H]2C | . | . | . | 0.2 | . | 6.6 | . | .
CCOC(=O)[C@]12CCCC=C1N(CCCOC)C(=O)[C@@H]2CC(=O)N1CCCC1 | . | . | . | -0.7 | . | -1.6 | . | .
Cc1c(C(=O)N2CC3(CC(c4cccc(NC(=O)CC(c5ccccc5)c5ccccc5)c4)=NO3)C[C@@H]2C(N)=O)cc([N+](=O)[O-])cc1[N+](=O)[O-] (some centres undefined) | 22.5 | 37.0 | -10.6 | 11.0* | 1.4 | 19.3 | 34.1* | 18.9*
Cc1ccc2nc(SCC(=O)Nc3cccc(S(=O)(=O)N(C)C)c3)[nH]c2c1 | -5.3 | 10.7 | -4.2 | 11.6* | 8.8 | 19.4 | 12.0 | 10.6*
CCn1c2ccccc2c2cc(NC(=O)c3cccc([N+](=O)[O-])c3)ccc21 | -28.7 | 24.9 | 4.0 | 2.9 | 2.3 | 3.1 | . | .
COc1ccc(N2C(=O)C3C(C2=O)C3(c2ccccc2)c2ccccc2)cc1 (centres undefined) | 9.3 | 20.1 | -4.9 | 12.5* | 19.3 | 17.2 | 9.4 | 7.1
CC(C)(C)c1ccc(OCc2nc(-c3ccccn3)no2)c(Br)c1 | -1.7 | 16.3 | . | 8.7* | -5.4 | 15.6 | 15.3 | 18.4*
COc1ccc(CCNS(=O)(=O)c2ccc(N3CCCC3=O)cc2)cc1 | 2.8 | -2.5 | . | 11.6* | -1.8 | 11.9 | -4.4 | -1.9
CCOC(=O)c1c(NC(=O)CSc2c[nH]c3ccccc23)sc2c1CCC2 | 8.6 | 30.6 | -3.2 | 9.8* | 0.1 | 18.4 | 33.6* | 20.6*
O=C(Nc1nc(-c2cccnc2)cs1)c1cccc([N+](=O)[O-])c1 | -4.2 | 5.6 | -1.8 | 1.7 | 38.7 | 9.3 | . | .
